Assay results reported in ChEMBL document CHEMBL1138205, “Novel heterobivalent tacrine derivatives as cholinesterase inhibitors with notable selectivity toward butyrylcholinesterase” (J Med Chem, 2006).
Calls of active or inactive are those of the source. The calls are words filed in the database; no cut-off is given here.

How the values were obtained:
[1] = molecular target: Acetylcholinesterase (Electrophorus electricus, UniProt O42275); assay: (§1) Inhibition of Electrophorus electricus AChE
Chain of Acetylcholinesterase (Electrophorus electricus, UniProt O42275) (O42275 whole entry): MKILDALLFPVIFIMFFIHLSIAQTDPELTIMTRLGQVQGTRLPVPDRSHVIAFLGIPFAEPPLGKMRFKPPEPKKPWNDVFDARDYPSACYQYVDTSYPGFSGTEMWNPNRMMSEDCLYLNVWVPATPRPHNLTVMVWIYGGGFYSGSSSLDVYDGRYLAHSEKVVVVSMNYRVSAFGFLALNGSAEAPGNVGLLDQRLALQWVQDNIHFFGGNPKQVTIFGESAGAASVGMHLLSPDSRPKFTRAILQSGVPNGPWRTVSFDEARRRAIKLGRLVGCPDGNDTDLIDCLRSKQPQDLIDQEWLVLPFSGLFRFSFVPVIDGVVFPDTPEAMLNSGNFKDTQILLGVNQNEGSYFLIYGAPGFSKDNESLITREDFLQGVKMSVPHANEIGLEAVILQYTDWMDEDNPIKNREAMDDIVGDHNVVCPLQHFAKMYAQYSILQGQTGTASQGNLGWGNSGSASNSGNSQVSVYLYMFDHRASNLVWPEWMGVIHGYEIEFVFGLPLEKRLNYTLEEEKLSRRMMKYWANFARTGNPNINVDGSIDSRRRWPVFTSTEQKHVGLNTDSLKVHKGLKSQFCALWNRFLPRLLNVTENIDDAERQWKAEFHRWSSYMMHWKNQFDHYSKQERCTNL

[2] = molecular target: T1, Acetylcholinesterase (Homo sapiens, UniProt P22303); assay: Inhibition of human AChE
T1 sequence (P22303 whole entry): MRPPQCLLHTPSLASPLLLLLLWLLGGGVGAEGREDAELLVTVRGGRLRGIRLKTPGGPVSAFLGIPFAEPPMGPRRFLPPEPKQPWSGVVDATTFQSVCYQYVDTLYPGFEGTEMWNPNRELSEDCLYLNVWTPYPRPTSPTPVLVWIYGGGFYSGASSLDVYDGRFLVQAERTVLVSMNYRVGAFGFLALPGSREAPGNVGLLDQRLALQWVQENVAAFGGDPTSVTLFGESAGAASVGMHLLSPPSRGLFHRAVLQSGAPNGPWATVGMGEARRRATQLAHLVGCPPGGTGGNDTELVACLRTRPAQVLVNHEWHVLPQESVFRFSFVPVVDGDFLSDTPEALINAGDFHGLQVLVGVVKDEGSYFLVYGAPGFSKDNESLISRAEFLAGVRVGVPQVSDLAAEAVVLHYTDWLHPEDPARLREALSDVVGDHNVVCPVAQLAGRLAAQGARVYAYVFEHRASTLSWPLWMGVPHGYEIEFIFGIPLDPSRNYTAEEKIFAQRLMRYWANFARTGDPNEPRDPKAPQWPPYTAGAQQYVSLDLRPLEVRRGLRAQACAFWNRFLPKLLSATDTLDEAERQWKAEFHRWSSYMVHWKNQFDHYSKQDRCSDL
Outline: (§2)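 Ellman-type spectrophotometric assay at 412 nm in 100 mM sodium phosphate, 100 mM NaCl, pH 7.3, with DTNB. Enzymes: E. electricus AChE (soluble G4), recombinant T. californica AChE (Pichia pastoris, G4), recombinant human AChE (HEK 293, G2/G4), human plasma BChE (G4). Enzyme (~3 U/mL stock) and inhibitor preincubated 15 min at 25 °C. Acetylthiocholine (AChE) or butyrylthiocholine (BChE) then started the reaction. IC50 in duplicate from ≥4 inhibitor concentrations.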

[3] = molecular target: Cholinesterase (Homo sapiens, UniProt P06276); assay: Inhibition of human plasma BChE; format: cell-free; outline: as §2
Chain of Cholinesterase (P06276 whole entry): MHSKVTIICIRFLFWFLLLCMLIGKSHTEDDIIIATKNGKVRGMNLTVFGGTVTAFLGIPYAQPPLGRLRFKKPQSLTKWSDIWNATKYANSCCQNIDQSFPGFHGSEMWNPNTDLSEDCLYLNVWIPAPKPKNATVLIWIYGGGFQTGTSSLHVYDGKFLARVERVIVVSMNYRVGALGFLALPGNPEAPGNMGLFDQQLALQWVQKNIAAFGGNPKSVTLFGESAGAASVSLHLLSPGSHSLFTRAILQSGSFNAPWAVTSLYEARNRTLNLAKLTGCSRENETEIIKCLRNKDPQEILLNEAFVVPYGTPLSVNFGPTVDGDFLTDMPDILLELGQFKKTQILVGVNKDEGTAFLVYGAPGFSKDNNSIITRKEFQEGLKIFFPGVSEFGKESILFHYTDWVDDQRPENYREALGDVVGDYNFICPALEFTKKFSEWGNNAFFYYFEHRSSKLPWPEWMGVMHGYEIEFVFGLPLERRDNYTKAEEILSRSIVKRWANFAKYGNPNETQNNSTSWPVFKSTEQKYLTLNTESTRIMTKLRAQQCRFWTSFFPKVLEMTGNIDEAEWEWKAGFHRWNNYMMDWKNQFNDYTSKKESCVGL

[4] = molecular target: Cholinesterases; ACHE & BCHE (Homo sapiens) (UniProt P06276+P22303); assay: Selectivity for human BChE over human AChE
Chain of Cholinesterases; ACHE & BCHE (Homo sapiens) (P06276 whole entry, looked up): as the sequence (P06276 whole entry) above
Chain of Cholinesterases; ACHE & BCHE (Homo sapiens) (P22303 whole entry, looked up): as the sequence (P22303 whole entry) above
Outline: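 Ratio of IC50 for recombinant human AChE to IC50 for human plasma BChE. Both were measured by DTNB absorbance at 412 nm, pH 7.3, after 15 min enzyme–inhibitor preincubation at 25 °C. Acetyl- or butyrylthiocholine served as substrate. Each IC50 in duplicate from ≥4 inhibitor concentrations.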

[5] = molecular target: Acetylcholinesterase (Torpedo californica, UniProt P04058); assay: Inhibition of Torpedo californica AChE; set-up: species or system Tetronarce californica; outline: as §2
Chain of Acetylcholinesterase (Torpedo californica, UniProt P04058) (P04058 whole entry): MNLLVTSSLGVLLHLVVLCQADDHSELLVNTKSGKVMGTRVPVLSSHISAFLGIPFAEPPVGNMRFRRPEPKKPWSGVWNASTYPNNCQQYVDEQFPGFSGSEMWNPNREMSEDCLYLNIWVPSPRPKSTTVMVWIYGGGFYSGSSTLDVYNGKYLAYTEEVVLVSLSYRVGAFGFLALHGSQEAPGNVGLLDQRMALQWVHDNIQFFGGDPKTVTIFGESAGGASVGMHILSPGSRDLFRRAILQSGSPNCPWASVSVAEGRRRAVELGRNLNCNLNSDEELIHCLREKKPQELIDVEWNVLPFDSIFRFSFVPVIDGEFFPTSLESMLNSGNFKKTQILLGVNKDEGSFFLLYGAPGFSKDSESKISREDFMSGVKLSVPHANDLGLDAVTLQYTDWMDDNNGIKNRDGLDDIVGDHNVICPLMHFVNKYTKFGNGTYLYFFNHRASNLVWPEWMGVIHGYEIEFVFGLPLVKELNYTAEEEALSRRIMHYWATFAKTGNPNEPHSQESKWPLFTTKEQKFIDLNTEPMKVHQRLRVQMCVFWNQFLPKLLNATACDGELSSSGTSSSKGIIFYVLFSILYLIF

[6] = molecular target: Acetylcholinesterase (Electrophorus electricus) (UniProt O42275); assay: Inhibition of Electrophorus electricus AChE at 100 uM
Chain of Acetylcholinesterase (Electrophorus electricus) (O42275 24-633 limits assumed): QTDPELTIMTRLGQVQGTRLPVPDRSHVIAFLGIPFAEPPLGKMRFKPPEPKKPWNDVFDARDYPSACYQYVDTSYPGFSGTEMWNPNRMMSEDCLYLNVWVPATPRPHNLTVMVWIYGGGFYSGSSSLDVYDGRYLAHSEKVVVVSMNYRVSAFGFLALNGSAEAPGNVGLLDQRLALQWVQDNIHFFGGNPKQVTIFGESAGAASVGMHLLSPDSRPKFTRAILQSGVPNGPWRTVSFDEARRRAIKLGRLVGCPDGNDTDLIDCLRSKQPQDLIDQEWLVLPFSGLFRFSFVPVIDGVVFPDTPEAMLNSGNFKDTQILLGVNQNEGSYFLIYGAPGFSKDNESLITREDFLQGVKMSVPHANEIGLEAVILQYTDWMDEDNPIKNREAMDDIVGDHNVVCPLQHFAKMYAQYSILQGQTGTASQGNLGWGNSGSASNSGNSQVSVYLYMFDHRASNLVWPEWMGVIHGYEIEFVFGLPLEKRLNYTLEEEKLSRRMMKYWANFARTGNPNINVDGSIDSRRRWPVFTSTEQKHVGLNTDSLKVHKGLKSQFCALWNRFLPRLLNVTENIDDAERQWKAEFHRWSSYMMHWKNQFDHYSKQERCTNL

[7] = molecular target: T1, Acetylcholinesterase; assay: Inhibition of human AChE at 100 uM
[8] = molecular target: Acetylcholinesterase (Electrophorus electricus) (UniProt O42275); assay: as §1

SMILES	IC50 [1] [nM]	IC50 [2] [nM]	IC50 [3] [nM]	Ratio IC50 [4]	IC50 [5] [nM]	Activity [6]	Activity [7]	Activity [8] [nM]
COc1cc(C(=O)NCCCCCCCC(=O)NN)cc(OC)c1OC	18000							
COc1cc(CCC(=O)NCCCCCC(=O)NNc2c3c(nc4ccccc24)CCCC3)cc(OC)c1OC	20.2	8.39	0.141	59.5	39.8			
COc1cc(CCC(=O)NNc2c3c(nc4ccccc24)CCCC3)cc(OC)c1OC		365	12.1	30.2	40.1			
COc1cc(CCC(=O)NCCCCC(=O)NNc2c3c(nc4ccccc24)CCCC3)cc(OC)c1OC	54.7	59	0.139	424	102			
COc1cc(C(=O)NCCCCCCC(=O)NNc2c3c(nc4ccccc24)CCCC3)cc(OC)c1OC	9.76	5.65	0.523	10.8	25.2			
NNc1c2c(nc3ccccc13)CCCC2	13000							
COc1cc(C(=O)NNc2c3c(nc4ccccc24)CCCC3)cc(OC)c1OC	2260	386	1.7	227	21.1			
COc1cc(CCC(=O)NCCC(=O)NNc2c3c(nc4ccccc24)CCCC3)cc(OC)c1OC	102	135	6.03	22.4	68.9			
COc1cc(C(=O)NCCCCCC(=O)NNc2c3c(nc4ccccc24)CCCC3)cc(OC)c1OC	20.1	18.2	0.969	18.8	55.7			
COc1cc(C(=O)NCC(=O)NNc2c3c(nc4ccccc24)CCCC3)cc(OC)c1OC	104	51.6	27.6	1.87	163			
CCOCC(=O)CCCCCCCNC(=O)c1cc(OC)c(OC)c(OC)c1	> 250000							
COc1cc(CCC(=O)NCCCC(=O)NNc2c3c(nc4ccccc24)CCCC3)cc(OC)c1OC	52.1	72.1	0.226	319	158			
COc1cc(C(=O)NCCC(=O)NNc2c3c(nc4ccccc24)CCCC3)cc(OC)c1OC	100	89.2	12.8	6.97	49.5			
CCN(CC)C(C)C(=O)N1c2ccccc2Sc2ccccc21 (stereo not drawn)			3370	12000	34700	inactive	inactive	
COc1cc(C(=O)NCCCCC(=O)NNc2c3c(nc4ccccc24)CCCC3)cc(OC)c1OC	20.2	17	1.68	10.1	18.1			
COc1cc(C(=O)NCCCCCCCC(=O)NNc2c3c(nc4ccccc24)CCCC3)cc(OC)c1OC	3.25	5.24	0.293	17.9	17.2			3.23
COc1cc(C(=O)NCCCC(=O)NNc2c3c(nc4ccccc24)CCCC3)cc(OC)c1OC	60.5	241	7.13	33.8	26.3			
COc1cc(CCC(=O)NCC(=O)NNc2c3c(nc4ccccc24)CCCC3)cc(OC)c1OC	122	40.7	24	1.7	40.1			
